Assay [1] in a line: Anticancer activity against human DU145 cells assessed as cell viability after 48 hrs by MTT assay. It is filed as functional, cell-based. The following applies: DU-145, 48 h. The method, boiled down:
(§1)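 MTT cytotoxicity assay in human DU-145 prostate, MCF-7 breast and HeLa cervical cancer cell lines. Doxorubicin was the reference drug.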
Background: Tetrazolium assays rely on reduction of a dye to a coloured formazan, in cell work by metabolically active cells.

A further assay relates to HeLa. In words: Anticancer activity against human HeLa cells assessed as cell viability after 48 hrs by MTT assay. It is filed as functional, cell-based. In short, it runs like this: as §1
Assay [2] relates to Bacillus spizizenii. In words: Antibacterial activity against Bacillus subtilis ATCC 6633 after 24 hrs by microtiter plate method. It is filed as functional. The settings on record: ATCC 6633, 24 h. The method, boiled down:
(§2)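 Test concentrations reported in µg/mL. Gentamycin sulfate and ampicillin were the reference drugs.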

The test system of assay [3] is Proteus vulgaris. Description: Antibacterial activity against Proteus vulgaris ATCC 13315 after 24 hrs by microtiter plate method. The following applies: ATCC 13315, 24 h. It is filed as functional. The method, boiled down:
as §2

The target in another assay is T1, Cytochrome P450 2A6 (Homo sapiens, UniProt P11509).
T1 sequence (P11509 whole entry): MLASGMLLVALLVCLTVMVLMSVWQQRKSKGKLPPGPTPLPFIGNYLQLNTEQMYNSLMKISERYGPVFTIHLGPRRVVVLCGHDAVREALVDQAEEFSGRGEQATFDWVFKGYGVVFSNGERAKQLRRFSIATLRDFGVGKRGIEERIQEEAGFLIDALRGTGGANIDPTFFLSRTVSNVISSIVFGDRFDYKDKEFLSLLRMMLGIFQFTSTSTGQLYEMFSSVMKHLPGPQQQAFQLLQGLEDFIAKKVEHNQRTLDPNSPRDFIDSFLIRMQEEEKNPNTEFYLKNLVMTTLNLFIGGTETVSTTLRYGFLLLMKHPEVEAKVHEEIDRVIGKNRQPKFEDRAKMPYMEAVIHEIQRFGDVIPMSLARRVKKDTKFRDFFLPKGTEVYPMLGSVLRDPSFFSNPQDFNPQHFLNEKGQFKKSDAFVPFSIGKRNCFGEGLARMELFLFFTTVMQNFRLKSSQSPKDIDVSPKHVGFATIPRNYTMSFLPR
Description: Inhibition of human microsomal CYP2A6. The format is ADME.

For assay [4], the system named is Escherichia coli. In words: Bactericidal activity against Escherichia coli ATCC 8739 after 24 hrs. It is filed as functional. The following applies: ATCC 8739, 24 h, read-out: MBC99.9. In short, it runs like this: (§3)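 MBC determined by a standard MBC protocol alongside the MIC, with values in µg/mL. Gentamycin sulfate and ampicillin were the references.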
Assay [5] has as its system Escherichia coli. In words: Antibacterial activity against Escherichia coli ATCC 8739 after 24 hrs by microtiter plate method. The format is functional. The settings on record: ATCC 8739, 24 h. In short, it runs like this: as §2
Assay [6] deals with Klebsiella pneumoniae. In words: Antibacterial activity against Klebsiella pneumoniae ATCC 43816 after 24 hrs by microtiter plate method. The format is functional. The following applies: ATCC 43816, 24 h. The method, boiled down:
as §2

In assay [7] the test system is Staphylococcus aureus. Description: Antibacterial activity against methicillin-resistant Staphylococcus aureus NCTC 13616 after 24 hrs by microtiter plate method. It is filed as functional. The settings on record: NCTC 13616, 24 h.
The test system of assay [8] is Bacillus cereus. Description: Bactericidal activity against Bacillus cereus ATCC 14579 after 24 hrs. The format is functional. The following applies: ATCC 14579, 24 h, read-out: MBC99.9. In short, it runs like this: as §3
In assay [9] the test system is Klebsiella pneumoniae. Description: Bactericidal activity against Klebsiella pneumoniae ATCC 43816 after 24 hrs. The format is functional. The settings on record: ATCC 43816, 24 h, read-out: MBC99.9. The method, boiled down:
as §3

A further assay deals with MCF7. Description: Anticancer activity against human MCF7 cells assessed as cell viability after 48 hrs by MTT assay. The settings on record: MCF7, 48 h. The format is functional, cell-based. In short, it runs like this:
as §1

Assay [10] has as its system Bacillus spizizenii. In words: Bactericidal activity against Bacillus subtilis ATCC 6633 after 24 hrs. The format is functional. The following applies: ATCC 6633, 24 h, read-out: MBC99.9. In short, it runs like this: as §3
Assay [11] concerns Staphylococcus aureus. Description: Antibacterial activity against methicillin-resistant Staphylococcus aureus NCTC 13616 assessed as growth inhibition at 100 ug/ml after 24 hrs by agar well diffusion method. It is filed as functional, organism-based. The method, boiled down: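 Agar well diffusion assay with compounds applied to wells at several concentrations, including the 100 level reported here. The zone of inhibition was measured in mm. Gentamycin sulfate was the standard drug.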
A general note: A growth-free zone around the sample is the usual read-out of agar diffusion tests.

For assay [12], the system named is Staphylococcus aureus. In words: Bactericidal activity against methicillin-resistant Staphylococcus aureus NCTC 13616 after 24 hrs. The format is functional. The settings on record: NCTC 13616, 24 h, read-out: MBC99.9. The method, boiled down:
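MBC determined by a standard MBC protocol run alongside the MIC determination. Gentamycin sulfate and ampicillin served as reference drugs.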

Assay [13] relates to Bacillus cereus. Description: Antibacterial activity against Bacillus cereus ATCC 14579 after 24 hrs by microtiter plate method. The format is functional. The settings on record: ATCC 14579, 24 h. In short, it runs like this:
as §2

Assay [14] concerns Proteus vulgaris. In words: Bactericidal activity against Proteus vulgaris ATCC 13315 after 24 hrs. The settings on record: ATCC 13315, 24 h, read-out: MBC99.9. It is filed as functional. The method, boiled down: as §3
The subject of assay [15] is Escherichia coli. Description: Antibacterial activity against Escherichia coli ATCC 8739 assessed as growth inhibition at 100 ug/ml after 24 hrs by agar well diffusion method. It is filed as functional. The method, boiled down:
(§4)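 Agar well diffusion. Compounds were tested at 10, 20, 100, 200 and 300 µg/mL, and the zone of inhibition was measured in mm. Gentamycin sulfate was the reference drug.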

Assay [16] deals with Bacillus cereus. In words: Antibacterial activity against Bacillus cereus ATCC 14579 assessed as growth inhibition at 100 ug/ml after 24 hrs by agar well diffusion method. The format is functional. The method, boiled down: as §4
For assay [17], the system named is Proteus vulgaris. Description: Antibacterial activity against Proteus vulgaris ATCC 13315 assessed as growth inhibition at 100 ug/ml after 24 hrs by agar well diffusion method. It is filed as functional. The method, boiled down: as §4
Assay [18] has as its system Klebsiella pneumoniae. Description: Antibacterial activity against Klebsiella pneumoniae ATCC 43816 assessed as growth inhibition at 100 ug/ml after 24 hrs by agar well diffusion method. It is filed as functional. The method, boiled down: as §4
Assay [19] has as its system Bacillus spizizenii. Description: Antibacterial activity against Bacillus subtilis ATCC 6633 assessed as growth inhibition at 100 ug/ml after 24 hrs by agar well diffusion method. The format is functional, organism-based. The method, boiled down: as §4

In brackets after ≈: the same amount, converted by molar mass. Activity calls are given as the source filed them. No cut-off for these calls is given here.

The source of these data is ChEMBL document CHEMBL3739273, “Synthesis, biological activity evaluation and molecular docking studies of novel coumarin substituted thiazolyl-3-aryl-pyrazole-4-carbaldehydes” (Bioorg Med Chem Lett, 2015).

One may read the IC50 as the concentration that inhibits the measured activity by half. Take `COc1cccc2c1C(=O)c1c(O)c3c(c(O)c1C2=O)C[C@@](O)(C(=O)CO)C[C@@H]3O[C@H]1C[C@H](N)[C@H](O)[C@H](C)O1` [DOXORUBICIN]: the IC50 in assay [1] is 2.49 µM; with HeLa it was 3.92 µM.
By MIC is commonly meant the lowest concentration that inhibits growth of the organism. A high value points to weaker potency. Usually Ki stands for a measure of affinity in units of concentration, obtained from inhibition or displacement. Higher therefore signals lower affinity. As for `O=Cc1cn(-c2nc(-c3cc4ccccc4oc3=O)cs2)nc1-c1ccccc1`, the minimum inhibitory concentration (MIC) against Bacillus spizizenii [2] amounted to 132 µg/mL (≈ 330 µM); in the assay with Proteus vulgaris [3], 133 µg/mL (≈ 333 µM); in the assay on Escherichia coli [5], 135 µg/mL (≈ 338 µM); with Klebsiella pneumoniae [6] it was 150 µg/mL (≈ 376 µM); in the assay on Staphylococcus aureus [7], 150 µg/mL (≈ 376 µM); against Bacillus cereus [13], 145 µg/mL (≈ 363 µM). This molecule also yielded a Ki at Cytochrome P450 2A6 of 0.013 µM. The IC50 (in assay [1]; with HeLa; with MCF7) was > 100 µM throughout. For the same molecule, the MBC amounted to 270 µg/mL (≈ 676 µM) in the assay on Escherichia coli [4]; 290 µg/mL (≈ 726 µM) in the assay on Bacillus cereus [8]; 225 µg/mL (≈ 563 µM) with Klebsiella pneumoniae [9]; 260 µg/mL (≈ 651 µM) with Bacillus spizizenii [10]; 300 µg/mL (≈ 751 µM) in the assay with Staphylococcus aureus [12]; 200 µg/mL (≈ 501 µM) with Proteus vulgaris [14]. Further, the “growth inhibition (GI)” value with Staphylococcus aureus [11] was “inactive”.
Consider `COc1cccc2cc(-c3csc(-n4cc(C=O)c(-c5ccc(Cl)cc5)n4)n3)c(=O)oc12`, for which the “growth inhibition (GI)” value in the assay on Escherichia coli [15], in the assay with Bacillus cereus [16], in the assay with Proteus vulgaris [17], in the assay on Klebsiella pneumoniae [18], with Bacillus spizizenii [19] and in the assay on Staphylococcus aureus [11] was “Active” in each case. Moreover, the MIC against Bacillus spizizenii [2] stood at 133 µg/mL (≈ 286 µM); in the assay on Proteus vulgaris [3], 132 µg/mL (≈ 285 µM); in the assay with Escherichia coli [5], 125 µg/mL (≈ 270 µM); in the assay on Klebsiella pneumoniae [6], 129 µg/mL (≈ 278 µM); in the assay on Staphylococcus aureus [7], 139 µg/mL (≈ 300 µM); in the assay with Bacillus cereus [13], 126 µg/mL (≈ 272 µM). For the same molecule, at Cytochrome P450 2A6, affinity was put at a Ki of 0.00327 µM. Moreover, the IC50 in [1] is 38.2 µM; in the assay on HeLa, 41.9 µM; in the assay with MCF7, 71.7 µM. The MBC in the assay with Escherichia coli [4] turned out to be 185 µg/mL (≈ 399 µM); with Bacillus cereus [8], 250 µg/mL (≈ 539 µM); in the assay with Klebsiella pneumoniae [9] it was 260 µg/mL (≈ 560 µM); in the assay with Bacillus spizizenii [10], 260 µg/mL (≈ 560 µM); with Staphylococcus aureus [12], 275 µg/mL (≈ 593 µM); in the assay with Proteus vulgaris [14] it was 260 µg/mL (≈ 560 µM).
In the case of `CC1(C)S[C@@H]2[C@H](NC(=O)[C@H](N)c3ccccc3)C(=O)N2[C@H]1C(=O)O` [AMPICILLIN], the minimal inhibitory concentration (MIC) was 5 µg/mL (≈ 14.3 µM) in the assay on Bacillus spizizenii [2], 10 µg/mL (≈ 28.6 µM) against Escherichia coli [5], 4 µg/mL (≈ 11.4 µM) against Staphylococcus aureus [7] and 4 µg/mL (≈ 11.4 µM) in the assay with Bacillus cereus [13]. Also, the MBC in the assay with Escherichia coli [4] was 18 µg/mL (≈ 51.5 µM); with Bacillus cereus [8], 8 µg/mL (≈ 22.9 µM); with Bacillus spizizenii [10], 10 µg/mL (≈ 28.6 µM); with Staphylococcus aureus [12] it was 6 µg/mL (≈ 17.2 µM).
With `COc1cccc2cc(-c3csc(-n4cc(C=O)c(-c5ccc(C)cc5)n4)n3)c(=O)oc12`, the minimum inhibitory concentration (MIC) with Bacillus spizizenii [2] was found to be 150 µg/mL (≈ 338 µM); against Proteus vulgaris [3], 142 µg/mL (≈ 320 µM); in the assay with Escherichia coli [5] it was 133 µg/mL (≈ 299 µM); in the assay on Klebsiella pneumoniae [6], 150 µg/mL (≈ 338 µM); in the assay on Staphylococcus aureus [7], 150 µg/mL (≈ 338 µM); against Bacillus cereus [13] it was 136 µg/mL (≈ 307 µM). This molecule registered an inhibition constant Ki on Cytochrome P450 2A6 of 0.00193 µM. The IC50 in [1] worked out at 31.4 µM; in the assay with HeLa, 28.2 µM; with MCF7 it was 42.6 µM. Further, the MBC is 260 µg/mL (≈ 586 µM) in the assay with Escherichia coli [4]; 275 µg/mL (≈ 620 µM) with Bacillus cereus [8]; 300 µg/mL (≈ 676 µM) in the assay with Klebsiella pneumoniae [9]; 300 µg/mL (≈ 676 µM) in the assay with Bacillus spizizenii [10]; 300 µg/mL (≈ 676 µM) with Staphylococcus aureus [12]; 285 µg/mL (≈ 643 µM) with Proteus vulgaris [14]. Also, the “growth inhibition (GI)” value with Staphylococcus aureus [11] is “inactive”.
